Screening results as filed in PubChem.
An excerpt weighted towards active compounds, which were near 1.7% of everything screened.
Hck Nef HTS – inhibitors of Nef-activated human Hck kinase, primary screen, biochemical, Z-Lyte FRET, 384-well, Hck-YEEI. Recombinant Hck-YEEI plus Nef, Z-Lyte FRET kinase assay. actives 0.68% (n = 220,000). Tyrosine-protein kinase HCK (Homo sapiens), P08631. AID 463187, 2010. inhibition, % at 20 µM;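 active = Hck-Nef kinase inhibition above about 50%, limit read from the data; inactive = inhibition below that limit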;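 also: 0% = DMSO with Hck plus Nef and 100% = Hck alone without Nef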
Runt-CBFb FRET – inhibitors of RUNX1 Runt–CBFb binding, primary screen, biochemical, FRET, Cerulean-Runt, Venus-CBFb, uHTS; Runt-related transcription factor 1 (Homo sapiens) + Core-binding factor subunit beta …; Cerulean-Runt/Venus-CBFb FRET ratio 530/480, 1 h; inhibition, % at 20 µM; actives 0.46% (n = 220,000);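 active = inhibition over about 50% at 20 µM in the single-dose screen, limit read from the data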;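 also: 0% = DMSO wells and 100% = excess unlabeled CBFb competitor control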
Target sequence (Q01196 whole entry, looked up): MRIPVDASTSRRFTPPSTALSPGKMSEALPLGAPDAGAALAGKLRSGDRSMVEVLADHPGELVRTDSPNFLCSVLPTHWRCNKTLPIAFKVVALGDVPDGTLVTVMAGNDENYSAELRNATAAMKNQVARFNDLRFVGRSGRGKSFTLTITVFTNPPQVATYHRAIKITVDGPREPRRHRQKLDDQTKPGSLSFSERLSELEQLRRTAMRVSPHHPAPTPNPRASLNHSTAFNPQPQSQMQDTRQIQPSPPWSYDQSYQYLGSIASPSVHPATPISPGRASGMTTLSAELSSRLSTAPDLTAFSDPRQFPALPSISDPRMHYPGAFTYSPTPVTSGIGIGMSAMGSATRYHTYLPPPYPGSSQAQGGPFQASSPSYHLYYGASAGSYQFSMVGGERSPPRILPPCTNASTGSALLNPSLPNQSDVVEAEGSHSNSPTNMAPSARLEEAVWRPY
Target sequence (Q13951 whole entry, looked up): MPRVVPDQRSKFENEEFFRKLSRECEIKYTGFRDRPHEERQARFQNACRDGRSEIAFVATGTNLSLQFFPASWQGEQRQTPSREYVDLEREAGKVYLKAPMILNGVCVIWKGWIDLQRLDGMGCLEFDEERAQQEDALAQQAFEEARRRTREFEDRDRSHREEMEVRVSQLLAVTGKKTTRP
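Measured by: fluorescence energy transfer, 422 nm excitation, 530/480 nm emission; test system: Cerulean-tagged RUNX1 Runt domain (FRET donor) fusion protein; buffer or medium: Tris pH 7.5 buffer with BSA; compound: one dose, 20 µM compound, 1% DMSO; times: two 1 h room-temperature incubations shielded from light; benchmarks: unlabeled CBFb 5 µM, positive control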
Runt-SMMHC FRET – inhibitors of RUNX1 Runt–CBFb-SMMHC binding, primary screen, biochemical, FRET, Cerulean-Runt, Venus-CBFb-SMMHC, uHTS | actives 0.74% (n = 220,000) | inhibition, % at 20 µM | AID 1434, 2008 | Cerulean-Runt/Venus-CBFb-SMMHC FRET ratio 530/480, 1 h | Runt-related transcription factor 1 (Homo sapiens) + Core-binding factor subunit beta …;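 active = mean inhibition across duplicate retests at 20 µM reaching about 50%, limit read from the data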;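 also: 0% = DMSO wells and 100% = wells with excess untagged CBFb-SMMHC; inhibitors lower the FRET ratio by blocking Runt binding to CBFb-SMMHC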
RanGTP-Imp inh – inhibitors of RanGTP-importin-beta interaction, primary screen, biochemical, FRET, CFP-Ran, YFP-importin-beta, homogeneous; cell-free CFP-Ran/YFP-importin-beta FRET ratio; inhibition, % (no concentration beside the values); AID 2216, 2009; Ran GTPase (GTP-bound) - importin-beta complex; actives 1.1% (n = 300,000);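 active = more than half of the replicate wells show a fall in the fluorescence ratio signal beyond about 16%, limit read from the data, passing the limit was not always enough; inconclusive = exactly half of the replicate wells pass the set limit; inactive = fewer than half of replicates pass the limit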;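 also: 0% = DMSO wells and 100% = Ran loaded with GDP instead of GTP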
The depositor's hits bear a star; ? = inconclusive; · = no result shown.

SMILES	Hck Nef HTS	Runt-CBFb FRET	Runt-SMMHC FRET	RanGTP-Imp inh
Cc1cccn2c(=O)c3cc(C(=O)N4COCC4(C)C)n(Cc4ccccc4)c3nc12	·	·	·	-1
CC1CN(C(=O)c2cc3c(=O)n4ccccc4nc3n2C)CC(C)O1 (centres undefined)	·	·	·	6
O=c1c2ccccc2oc2cc(C#CC3(O)CCCCC3)ccc12	·	·	·	-3
O=C(/C=C/c1ccccc1)c1ccccn1	1	21	22	23*
O=C1/C(=C/N(C(=O)c2ccco2)c2ccc(Cl)cc2)Sc2ccccc21	6	21	75*	10
O=C(/C=C/c1ccc2c(c1)OCO2)c1ccccn1	12	34	-6	41*
Cc1oc2cc(O)ccc2c(=O)c1Oc1ccccc1	5	-2	-3	7
Fc1ccc(C2CC(c3cccs3)=NN2c2ccccc2)cc1 (centres undefined)	39	25	79*	1
Cc1ccc(C2C(C#N)=C(N)Oc3cc(N)ccc32)cc1 (centres undefined)	·	·	·	90*
O=C(COC(=O)Cc1ccc(Cl)cc1Cl)Nc1ccccc1OC(F)F	-2	-4	3	4
Cc1ccc(NC(=O)CCC(=O)N/N=C/c2ccc([N+](=O)[O-])o2)cc1C	21	3	0	21*
C=CCNC(=O)/C(C#N)=C/c1c(N2CCN(c3ccccc3)CC2)nc2c(C)cccn2c1=O	·	·	·	28*
CCOC(=O)Cc1c(C)nc(SC)[nH]c1=O	-1	0	-4	2
NC(=O)c1ccccc1OCC(=O)N1CCc2ccccc2C1	·	·	·	0
CCOC(=O)c1ccc(NC(=O)N2CCN(c3ccccc3OC)CC2)cc1	2	2	-1	27*
CN(CCC#N)C(=S)NC(=O)c1ccc(S(=O)(=O)N2CCOCC2)cc1	21	1	1	5
CCCn1cnc2cc(NCc3cccc(OC)c3)ccc21	1	10	13	24*
COC(=O)c1c(C(=O)OC)c2ccccn2c1C(=O)c1ccccc1	·	·	·	1
CCn1c(C)c(C(C)=O)c(N2CCN(C(c3ccccc3)c3ccccc3)CC2)nc1=S	-6	18	23	57*
CCN1CCN(Cc2c(O)ccc3c(C)cc(=O)oc23)CC1	·	·	·	5
COc1ccc(C2C(C#N)=C(N)SC(N)=C2C#N)cc1OC	6	13	12	48*
CC(C)(C)c1cc(C(=O)NCC(=O)OCC(=O)c2cccc([N+](=O)[O-])c2)cc(C(C)(C)C)c1	6	-5	-1	32*
COC(=O)c1ccccc1NC(=O)C(C)c1ccc([N+](=O)[O-])cc1 (centres undefined)	2	0	0	1
O=C(NCC1CCCN1S(=O)(=O)c1cccs1)c1ccc(F)cc1 (centres undefined)	·	·	·	-3
CC(C)N1CCC2(CC1)C(C#N)=C(N)NC(S)=C2C#N	2	29	64*	-5
SMILES	Hck Nef HTS	Runt-CBFb FRET	Runt-SMMHC FRET	RanGTP-Imp inh
CC(C)Cc1ccc(/C=C/C(=O)N2CCOCC2)cc1	16	-5	-1	18*
Cc1cc(NCCCN2CCOCC2)n2c(nc3ccccc32)c1C#N	75*	19	37	30*
Cc1cccc(C(=O)Nc2sc(C(=O)N3CCCC3)c(C)c2C#N)c1	2	4	2	5
Cc1ccc(N=c2oc3cc(O)ccc3cc2C(N)=O)cc1	46	10	46	181*
CC(=O)N1c2ccccc2C2(O)N=C(C)SC12 (centres undefined)	-1	20	52*	·
CC(=O)COc1ccc2cc(-c3ccccc3)c(=O)oc2c1	·	·	·	7
CC(C)Sc1nc2ccccc2c(=O)[nH]1	-25	0	1	1
Cc1c(C(c2ccc(F)cc2)c2c(C)n(C)n(-c3ccccc3)c2=O)c(=O)n(-c2ccccc2)n1C	·	·	·	1
Cc1ccc(S(=O)(=O)c2cc3c(=O)n4ccccc4nc3n(C)c2=N)cc1	-2	97*	62*	174*
N=c1c(C(=O)NCC2CCCO2)cc2c(=O)n3ccccc3nc2n1Cc1ccc(F)cc1 (centres undefined)	·	·	·	179*
CC1CC(C)CN(C(=O)COC(=O)Cc2ccc(Br)cc2)C1 (centres undefined)	·	·	·	2
CC(NC(=O)Cn1nnc(-c2ccncc2)n1)c1ccccc1 (centres undefined)	8	-1	4	0
Cc1ccc(-c2nc3ccccc3s2)cc1NC(=S)NC(=O)c1ccccc1	38	2	-1	3
Cn1c(=O)[nH]c(=O)c2c1nc(SCCO)n2CC(O)COc1ccccc1 (centres undefined)	18	4	-9	-5
N=c1c(C(=O)NC2CCCCC2)cc2c(=O)n3ccccc3nc2n1Cc1ccco1	·	·	·	65*
COc1ccccc1NC(=O)Nc1nc(CC(=O)Nc2cc(F)ccc2F)cs1	·	·	·	-1
CCOCCCn1c(=NC(C)=O)c(C#N)cc2c(=O)n3cccc(C)c3nc21	36	59*	88*	123*
CCOC(=O)/C=c1\s/c(=C\c2ccc3cc(OC)ccc3c2)c(=O)n1CC(=O)NCc1ccc2c(c1)OCO2	1	-180	6	4
CC(=O)N1CCc2c(sc(NC(=O)C3CC3)c2-c2nc3ccccc3s2)C1	3	6	-16	24*
CCN(C(=O)C(C)N1C(=O)/C(=C/c2ccco2)SC1=S)C1CCS(=O)(=O)C1 (centres undefined)	·	·	·	3
COc1ccc(Nc2cc(Cl)nc(N)n2)cc1OC	13	2	6	18*
CCOC(=O)c1cc2c(=O)n3cccc(C)c3nc2n(Cc2ccco2)c1=NC(=O)c1ccccc1	5	93*	·	106*
O=C1NC(=S)S/C1=C\c1coc2ccc(O)cc2c1=O	53*	0	-1	-1
NC(=O)c1ccccc1N/C=C/C(=O)c1ccc(Cl)cc1Cl	5	5	16	44*
O=C(CC1C(=O)NCCN1Cc1ccc(-c2ccccc2)cc1)NCCCn1ccnc1 (centres undefined)	15	1	1	-1
CC(=O)C(C)Oc1ccc2c3c(c(=O)oc2c1C)CCCC3 (centres undefined)	4	14	38	4
O=C1N=c2ccccc2=C1c1sc(Nc2cccc(O)c2)nc1O	·	·	·	-2
